A number with no mark means an inactive call. Activity calls are given as the source filed them.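 Rule for the calls: active = growth inhibition above a set limit, 3 SD over mean compound inhibition, in both replicates (cut at about 43% in these data); inconclusive = above the limit in only one replicate; inactive = at or below the limit in both replicates.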
Assay: Restrictive medium S. cerevisiae growth inhibition, OD615, pilot screen of yeast lifespan reduction project, restrictive growth control (AID 706)
Conditions: OD615, 48 h, at 10 µM, hits give high values
Outline: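 Assay system – genetically modified Saccharomyces cerevisiae, DeaD replicative lifespan assay strain · Medium – CSMM-D glucose medium · Doses – 10 µM compound, 0.25% DMSO · Times – 4 h pre-incubation, 48 h exposure at 30 °C · Signal – optical density at 615 nm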
`CN1CCN(c2ccccc2NC(=O)C(Cc2ccccc2)n2cccc2)CC1` (stereo not given) gave a growth inhibition of -4.39%.
In the case of `CN1CCCc2cc3c(C(F)(F)F)cc(=O)oc3nc21`, the growth inhibition is reported as 5.85%.
With `O=C(Nc1nc(-c2ccccn2)cs1)C1COc2ccccc2O1` (stereo not given) the growth inhibition was 96.9% (active).
`Cc1cc(-c2nnc(-c3cc4ccccc4oc3=O)o2)c(C)n1-c1ccccc1` gave a growth inhibition of -2.88%.
In the case of `COc1cccc(-c2nc(CS(=O)CC(=O)NCc3ccc4c(c3)OCO4)c(C)o2)c1` (stereo not given), the growth inhibition is reported as 14.7%.
Compound `CCCCC(=O)OCCNC(=O)c1cc2ccccc2oc1=O` has a growth inhibition of -0.93%.
Work on `CC(=O)Nc1ccc(S(=O)(=O)NCCc2cc3c(C)ccc(C)c3[nH]c2=O)cc1` yielded a growth inhibition of -6.53%.
`Fc1cc2nc(-c3ccncc3)[nH]c2cc1F` showed a growth inhibition of -19.1%.
In the case of `CCC(=O)NCCn1c(C)cc2ccccc21`, the growth inhibition is reported as 11.4%.
For `O=C(O)c1cccc(NS(=O)(=O)c2cccc3cccnc23)c1`, the growth inhibition was -3.79%.
`NC(=O)COc1ccc(=O)n(-c2ccccc2)n1` gave a growth inhibition of 4.29%.
In the case of `COc1cc2c(C(=O)NCc3ccccn3)cn(C)c(=O)c2cc1OC`, the growth inhibition is reported as -2.63%.
With `CCOc1ccc(N(CC(=O)NCc2ccccc2)S(C)(=O)=O)cc1` the growth inhibition was -4.28%.
With `COc1ccc(S(=O)(=O)Cc2ccc(C(=O)N3CCN(C4CCCCC4)CC3)o2)cc1` the growth inhibition was 7.12%.
`CCn1c(CNC(=O)C23CC4CC(CC(C4)C2)C3)nnc1SCC(=O)Nc1nnc(C)s1` gave a growth inhibition of 24.3%.
With `COc1ccc(N(CC(=O)NCc2ccco2)S(=O)(=O)c2c(C)nn(C)c2C)cc1` the growth inhibition was -12.6%.
Compound `Cc1cccnc1NC(=O)c1c(O)c2ccccc2n(C)c1=O` has a growth inhibition of 11.4%.
In the case of `COc1ccc(C2OC(=O)CC2C(=O)N2CCN(c3cc(Cl)ccc3C)CC2)cc1OC` (stereo not given), the growth inhibition is reported as 4.67%.
Compound `CCc1cc2c(=O)c(-c3nc4ccccc4n3C)c(C(C)C)oc2c(CN2CCN(C)CC2)c1O` has a growth inhibition of 8.45%.
In the case of `CCCSc1nnc2c(n1)OC(c1cccn1C)N(C(C)=O)c1ccccc1-2` (stereo not given), the growth inhibition is reported as -5.99%.
For `CC(NC(=O)CSc1ncnc2nc[nH]c12)c1ccccc1` (stereo not given), the growth inhibition was -5.1%.
Work on `Cc1ccc(-n2nnc3c(=O)n(CC(=O)NCc4ccco4)cnc32)cc1` yielded a growth inhibition of 2.02%.
`O=C(c1oc(=O)c2ccccc2c1-c1ccccc1)N1CCC(O)CC1` gave a growth inhibition of -0.17%.
`CC(CCCC(C)(C)O)NCCO` (stereo not given) gave a growth inhibition of -4.3%.
Compound `O=C(c1ccco1)N1CCN(c2nc3ccsc3c(=O)s2)CC1` has a growth inhibition of 6.59%.
